We go through one compound from ChEMBL document CHEMBL1649147, “Antistaphylococcal activity of dihydrophthalazine antifolates, a family of novel antibacterial drugs” (2009).

In brackets after ≈: the same amount, converted by molar mass.

By MIC is commonly meant the smallest concentration in the dilution series that meets the test's criterion for growth inhibition. The MIC50 is the lowest concentration that inhibits either 50% of growth or 50% of the strains tested, depending on the study. A high value points to weaker potency. The term MIC90 denotes the lowest concentration that inhibits either 90% of growth or 90% of the strains tested, depending on the study. High values mean lower susceptibility, low ones higher susceptibility.

The first experiment concerns Staphylococcus aureus. Kind of experiment: Antibacterial activity against Staphylococcus aureus ATCC 29213 assessed as change in MIC by agar odilution method after serial passages in presence of antibiotic relative to control. In kind it is functional, ATCC29213.
Settings: not given
The method, boiled down:
(§1)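 Serial passage under drug. Inoculum was ~1 × 10^6 CFU/ml from overnight MHA growth, in 1 ml MHB at 35°C for 24 h. Drug ranged from 4 log2 steps above to 3 log2 steps below the MIC. […] MIC change is given as log2 steps.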
Consider `COc1cc(Cc2cnc(N)nc2N)cc(/C=C/C(=O)N2N=Cc3ccccc3C2c2cnc(N3CCOCC3)nc2)c1OC` (configuration not stated), for which the “fold change (FC)” value was 4.

In a further experiment the test system is Staphylococcus epidermidis. In words: Antibacterial activity against methicillin-resistant, vancomycin-intermediate coagulase-negative Staphylococcus epidermidis 225 by agar dilution method. In kind it is functional.
Settings: not given
The method, boiled down: (§2)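 Agar dilution on Mueller-Hinton agar per CLSI guidelines. S. aureus ATCC 29213 and E. faecalis ATCC 29212 were run with each set, and test MICs were accepted only when the control strains fell within acceptable ranges.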
(In agar dilution the substance is mixed into plates at graded concentrations.)
Regarding `COc1cc(Cc2cnc(N)nc2N)cc(/C=C/C(=O)N2N=Cc3ccccc3C2c2cnc(N3CCOCC3)nc2)c1OC` (configuration not stated), the MIC was 0.25 µg/mL (≈ 0.411 µM).

For a further experiment, the system named is Staphylococcus aureus. In words: Antibacterial activity against methicillin-susceptible Staphylococcus aureus by agar dilution method.
Settings: not given
It counts as functional. The method, boiled down: as §2
For the compound `COc1cc(Cc2cnc(N)nc2N)cc(/C=C/C(=O)N2N=Cc3ccccc3C2c2cnc(N3CCOCC3)nc2)c1OC` (configuration not stated), the MIC50 was 0.03 µg/mL (≈ 0.0494 µM) and the MIC90 was 0.25 µg/mL (≈ 0.411 µM).

The test system of a further experiment is Staphylococcus aureus. In words: Antibacterial activity against Staphylococcus aureus 505 assessed as change in MIC by agar dilution method after serial passages in presence of antibiotic relative to control. It counts as functional.
Settings: not given
In outline:
as §1
For the compound `COc1cc(Cc2cnc(N)nc2N)cc(/C=C/C(=O)N2N=Cc3ccccc3C2c2cnc(N3CCOCC3)nc2)c1OC` (configuration not stated), the “fold change (FC)” value worked out at 6.

Another experiment relates to Staphylococcus epidermidis. Kind of experiment: Antibacterial activity against coagulase-negative Staphylococcus epidermidis 197 assessed as change in MIC by agar dilution method after serial passages in presence of antibiotic relative to control. In kind it is functional.
Settings: not given
In outline:
as §1
On to `COc1cc(Cc2cnc(N)nc2N)cc(/C=C/C(=O)N2N=Cc3ccccc3C2c2cnc(N3CCOCC3)nc2)c1OC` (configuration not stated), for which the “fold change (FC)” value was 4.

In the next experiment the test system is Staphylococcus aureus. Kind of experiment: Antibacterial activity against Tmp-resistant Staphylococcus aureus by agar dilution method. It counts as functional.
Settings: not given
In outline: (§3)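 MICs by agar dilution on Mueller-Hinton agar following CLSI guidelines. S. aureus ATCC 29213 and E. faecalis ATCC 29212 were run as quality controls with each set, and test-strain MICs were kept only if control MICs fell within acceptable ranges.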
`COc1cc(Cc2cnc(N)nc2N)cc(/C=C/C(=O)N2N=Cc3ccccc3C2c2cnc(N3CCOCC3)nc2)c1OC` (configuration not stated) gave an MIC50 of 0.25 µg/mL (≈ 0.411 µM) and an MIC90 of 0.5 µg/mL (≈ 0.823 µM).

Another experiment relates to Staphylococcus epidermidis. In words: Antibacterial activity against coagulase-negative Staphylococcus epidermidis 057 assessed as change in MIC by agar dilution method after serial passages in presence of antibiotic relative to control.
Settings: not given
In kind it is functional. The method, boiled down: as §1
Regarding `COc1cc(Cc2cnc(N)nc2N)cc(/C=C/C(=O)N2N=Cc3ccccc3C2c2cnc(N3CCOCC3)nc2)c1OC` (configuration not stated), the “fold change (FC)” value turned out to be 5.

In the next experiment the test system is Staphylococcus epidermidis. In words: Antibacterial activity against methicillin-resistant coagulase-negative Staphylococcus epidermidis 074 by broth macrodilution method. In kind it is functional.
Settings: not given
`COc1cc(Cc2cnc(N)nc2N)cc(/C=C/C(=O)N2N=Cc3ccccc3C2c2cnc(N3CCOCC3)nc2)c1OC` (configuration not stated) registered an MIC of 0.25 µg/mL (≈ 0.411 µM).

The subject of the next experiment is coagulase-negative staphylococci. In words: Antibacterial activity against Tmp-resistant coagulase-negative staphylococci by agar dilution method.
Settings: not given
In turn, `COc1cc(Cc2cnc(N)nc2N)cc(/C=C/C(=O)N2N=Cc3ccccc3C2c2cnc(N3CCOCC3)nc2)c1OC` (configuration not stated) displayed an MIC50 of 0.125 µg/mL (≈ 0.206 µM) and an MIC90 of 1 µg/mL (≈ 1.65 µM).

A further experiment concerns Staphylococcus aureus. In words: Antibacterial activity against Staphylococcus aureus 145 assessed as change in MIC by agar dilution method after serial passages in presence of antibiotic relative to control. It counts as functional.
Settings: not given
The method, boiled down:
as §1
As to `COc1cc(Cc2cnc(N)nc2N)cc(/C=C/C(=O)N2N=Cc3ccccc3C2c2cnc(N3CCOCC3)nc2)c1OC` (configuration not stated), the “fold change (FC)” value is given as 9.

The next experiment has as its system Staphylococcus epidermidis. In words: Antibacterial activity against coagulase-negative Staphylococcus epidermidis 051 assessed as change in MIC by agar dilution method after serial passages in the absence of antibiotic relative to control. It counts as functional.
Settings: not given
In outline: (§4)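 After drug-selective serial passage, selected clones were passaged 10 times in antibiotic-free MHB. MICs were then redetermined, and the change is expressed as log2 dilution steps.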
For the compound `COc1cc(Cc2cnc(N)nc2N)cc(/C=C/C(=O)N2N=Cc3ccccc3C2c2cnc(N3CCOCC3)nc2)c1OC` (configuration not stated), the “fold change (FC)” value is listed as -6.

In a further experiment the test system is Staphylococcus epidermidis. In words: Antibacterial activity against coagulase-negative Staphylococcus epidermidis 051 assessed as change in MIC by agar dilution method after serial passages in presence of antibiotic relative to control. In kind it is functional.
Settings: not given
In outline: as §1
In the case of `COc1cc(Cc2cnc(N)nc2N)cc(/C=C/C(=O)N2N=Cc3ccccc3C2c2cnc(N3CCOCC3)nc2)c1OC` (configuration not stated), the “fold change (FC)” value turned out to be 7.

The test system of another experiment is Staphylococcus epidermidis. In words: Antibacterial activity against methicillin-susceptible coagulase-negative Staphylococcus epidermidis 051 by broth macrodilution method. It counts as functional.
Settings: not given
Turning to `COc1cc(Cc2cnc(N)nc2N)cc(/C=C/C(=O)N2N=Cc3ccccc3C2c2cnc(N3CCOCC3)nc2)c1OC` (configuration not stated), the lowest concentration to inhibit growth (MIC) was 0.25 µg/mL (≈ 0.411 µM).

The next experiment concerns Staphylococcus aureus. In words: Antibacterial activity against methicillin-susceptible Staphylococcus aureus ATCC 29213 by broth macrodilution method. In kind it is functional. The conditions noted are these: ATCC29213.
The compound `COc1cc(Cc2cnc(N)nc2N)cc(/C=C/C(=O)N2N=Cc3ccccc3C2c2cnc(N3CCOCC3)nc2)c1OC` (configuration not stated) showed a minimum inhibitory concentration (MIC) of 0.06 µg/mL (≈ 0.0987 µM).

Another experiment deals with Staphylococcus epidermidis. Kind of experiment: Antibacterial activity against coagulase-negative Staphylococcus epidermidis 345 assessed as change in MIC by agar dilution method after serial passages in presence of antibiotic relative to control.
Settings: not given
It counts as functional. The method, boiled down:
as §1
As to `COc1cc(Cc2cnc(N)nc2N)cc(/C=C/C(=O)N2N=Cc3ccccc3C2c2cnc(N3CCOCC3)nc2)c1OC` (configuration not stated), the “fold change (FC)” value is on record as 6.

The next experiment concerns Staphylococcus aureus. In words: Antibacterial activity against Staphylococcus aureus 145.
Settings: not given
`COc1cc(Cc2cnc(N)nc2N)cc(/C=C/C(=O)N2N=Cc3ccccc3C2c2cnc(N3CCOCC3)nc2)c1OC` (configuration not stated) yielded an MIC of 0.25 µg/mL (≈ 0.411 µM).

A further experiment has as its system Staphylococcus epidermidis. Kind of experiment: Antibacterial activity against coagulase-negative Staphylococcus epidermidis 225 assessed as change in MIC by agar dilution method after serial passages in the absence of antibiotic relative to control. In kind it is functional.
Settings: not given
In outline:
as §4
For `COc1cc(Cc2cnc(N)nc2N)cc(/C=C/C(=O)N2N=Cc3ccccc3C2c2cnc(N3CCOCC3)nc2)c1OC` (configuration not stated), the “fold change (FC)” value is recorded as -7.

The subject of another experiment is Staphylococcus epidermidis. In words: Antibacterial activity against coagulase-negative Staphylococcus epidermidis 345 by agar dilution method.
Settings: not given
It counts as functional. In outline:
as §3
`COc1cc(Cc2cnc(N)nc2N)cc(/C=C/C(=O)N2N=Cc3ccccc3C2c2cnc(N3CCOCC3)nc2)c1OC` (configuration not stated) returned a minimum inhibitory concentration (MIC) of 0.06 µg/mL (≈ 0.0987 µM).

A further experiment relates to Staphylococcus epidermidis. In words: Antibacterial activity against coagulase-negative Staphylococcus epidermidis 345 assessed as change in MIC by agar dilution method after serial passages in the absence of antibiotic relative to control. In kind it is functional.
Settings: not given
In outline:
as §4
On to `COc1cc(Cc2cnc(N)nc2N)cc(/C=C/C(=O)N2N=Cc3ccccc3C2c2cnc(N3CCOCC3)nc2)c1OC` (configuration not stated), for which the “fold change (FC)” value is -1.
